Among the data in ChEMBL document CHEMBL1122708, “Preparation and antibacterial activities of new 1,2,3-diazaborine derivatives and analogues” (1984) are ED50 and MIC values, retold here.

Assay [1] has as its system Escherichia coli. In words: Antibacterial activity againist Escherichia coli 120 infected NMRI mice after peroral administration. Type of assay: functional. As to conditions: po. The procedure, abridged:
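ED50 in NMRI mice infected intraperitoneally with E. coli 120; compound given orally immediately and 5 h after infection.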

Another assay deals with Proteus mirabilis. Nature of the assay: Minimum inhibitory concentration against Proteus mirabilis delta 89. The format is functional.
The test system of assay [2] is Neisseria gonorrhoeae. Nature of the assay: Minimum inhibitory concentration of compound against Neisseria gonorrhoeae AS 7720. Type of assay: functional. The gist of the method: (§1)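 Agar dilution on Kellogg agar, 10⁶ colony forming units, incubated 20 h at 36 °C in 5% CO₂; MIC is the lowest concentration giving no visible growth.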
Another assay concerns Klebsiella aerogenes. Nature of the assay: Minimum inhibitory concentration of compound against Enterobacter aerogenes delta 220. Type of assay: functional.
For a further assay, the system named is Salmonella typhimurium. Nature of the assay: Minimum inhibitory concentration of compound against Salmonella Typhimurium delta 119. Type of assay: functional, Salmonella enterica subsp. enterica serovar Typhimurium. To be noted: Salmonella enterica.
Assay [3] has as its system Escherichia coli. Nature of the assay: Minimum inhibitory concentration of compound against Escherichia coli delta 120. The format is functional.
The subject of the next assay is Klebsiella pneumoniae. Nature of the assay: Minimum inhibitory concentration of compound against Klebsiella pneumoniae delta 217. Type of assay: functional.
Assay [4] concerns Neisseria gonorrhoeae. In words: Minimum inhibitory concentration of compound against Neisseria gonorrhoeae W2. The format is functional. The procedure, abridged: as §1

One may read the ED50 as the dose that gives a 50% effect, or the effect in half of the subjects. Lower therefore signals an effect at a small dose. A word on the MIC: it is the lowest concentration found to suppress growth. Read a low MIC as inhibition by little substance.

Converted amounts (≈) assume the structure as drawn.

In turn, `Cc1ccc(S(=O)(=O)N2N=Cc3ccccc3B2O)cc1` returned an ED50 with Escherichia coli [1] of roughly 25 mg/kg. Further, the MIC was 12.5 µg/mL (≈ 41.6 µM) in the assay with Proteus mirabilis; 2 µg/mL (≈ 6.66 µM) with Neisseria gonorrhoeae [2]; greater than 50 µg/mL with Klebsiella aerogenes; 6.25 µg/mL (≈ 20.8 µM) with Salmonella typhimurium; 25 µg/mL (≈ 83.3 µM) against Escherichia coli [3]; 3.12 µg/mL (≈ 10.4 µM) with Klebsiella pneumoniae. The molecule also had an MIC with Neisseria gonorrhoeae [4] of 8 µg/mL (≈ 26.7 µM).
For `Cc1ccc(S(=O)(=O)N2N=Cc3c(Cl)cc(N(C)C)cc3B2O)cc1`, the ED50 in the assay on Escherichia coli [1] is greater than 300 mg/kg. Also, the MIC against Salmonella typhimurium and against Escherichia coli [3] was greater than 50 µg/mL throughout.
For the molecule `CS(=O)(=O)N1N=Cc2ccccc2B1O`, the MIC against Salmonella typhimurium and against Escherichia coli [3] was greater than 50 µg/mL throughout.
Turning to `Cc1cc(C)c(S(=O)(=O)N2N=Cc3c(F)cccc3B2O)c(C)c1`, the ED50 in the assay with Escherichia coli [1] was greater than 100 mg/kg. Further, the MIC in the assay with Proteus mirabilis is 10 µg/mL (≈ 28.9 µM); in the assay with Klebsiella aerogenes it was greater than 50 µg/mL; against Salmonella typhimurium, greater than 50 µg/mL; against Escherichia coli [3], greater than 50 µg/mL; against Klebsiella pneumoniae, 50 µg/mL (≈ 144 µM).
`Cc1ccc(S(=O)(=O)N2N=Cc3ccc(O)cc3B2O)cc1` came in with an ED50 in the assay with Escherichia coli [1] of roughly 300 mg/kg. Further, the MIC in the assay with Salmonella typhimurium and against Escherichia coli [3] was greater than 50 µg/mL throughout.
Molecule `O=S(=O)(c1cc(Cl)c(Cl)cc1Cl)N1N=Cc2cc(Br)ccc2B1O` displayed an ED50 with Escherichia coli [1] greater than 300 mg/kg. The MIC against Proteus mirabilis was 6.25 µg/mL (≈ 13.3 µM); with Neisseria gonorrhoeae [2] it was 1 µg/mL (≈ 2.14 µM); in the assay with Klebsiella aerogenes it was greater than 50 µg/mL; against Salmonella typhimurium, greater than 50 µg/mL; with Escherichia coli [3] it was greater than 50 µg/mL; with Klebsiella pneumoniae, 50 µg/mL (≈ 107 µM). This molecule registered an MIC against Neisseria gonorrhoeae [4] of 8 µg/mL (≈ 17.1 µM).
The molecule `Cc1ccc(S(=O)(=O)N2N=Cc3ccc(F)cc3B2O)cc1` displayed an ED50 in the assay on Escherichia coli [1] of roughly 250 mg/kg. Moreover, the MIC against Salmonella typhimurium and against Escherichia coli [3] was greater than 50 µg/mL throughout.
Take `CCS(=O)(=O)N1N=Cc2sc(Br)cc2B1O`: the MIC was 6.25 µg/mL (≈ 19.3 µM) in the assay on Proteus mirabilis; 2 µg/mL (≈ 6.19 µM) against Neisseria gonorrhoeae [2]; 12.5 µg/mL (≈ 38.7 µM) against Klebsiella aerogenes; 3.12 µg/mL (≈ 9.66 µM) with Salmonella typhimurium; 12.5 µg/mL (≈ 38.7 µM) with Escherichia coli [3]; 3.12 µg/mL (≈ 9.66 µM) in the assay on Klebsiella pneumoniae. The molecule further yielded an MIC against Neisseria gonorrhoeae [4] of 2 µg/mL (≈ 6.19 µM).
`Cc1ccc(S(=O)(=O)N2N=Cc3cc(C)ccc3B2O)cc1` returned a median effective dose (ED50) with Escherichia coli [1] of roughly 15 mg/kg. Further, the MIC against Proteus mirabilis was found to be 3.12 µg/mL (≈ 9.93 µM); with Neisseria gonorrhoeae [2] it was 1 µg/mL (≈ 3.18 µM); in the assay on Klebsiella aerogenes, 50 µg/mL (≈ 159 µM); against Salmonella typhimurium, 3.12 µg/mL (≈ 9.93 µM); against Escherichia coli [3], 12.5 µg/mL (≈ 39.8 µM); in the assay on Klebsiella pneumoniae it was 1.56 µg/mL (≈ 4.97 µM). Also, in the assay on Neisseria gonorrhoeae [4], the MIC is 8 µg/mL (≈ 25.5 µM).
In turn, `Cc1cc2c(s1)C=NN(S(=O)(=O)c1ccccc1Cl)B2O` yielded an ED50 with Escherichia coli [1] of 49 mg/kg. Further, the MIC against Proteus mirabilis turned out to be 1.56 µg/mL (≈ 4.58 µM); against Neisseria gonorrhoeae [2], 0.5 µg/mL (≈ 1.47 µM); against Klebsiella aerogenes it was 12.5 µg/mL (≈ 36.7 µM); in the assay on Salmonella typhimurium, 1.56 µg/mL (≈ 4.58 µM); with Escherichia coli [3], 12.5 µg/mL (≈ 36.7 µM); with Klebsiella pneumoniae it was 1.56 µg/mL (≈ 4.58 µM). It took 0.5 µg/mL (≈ 1.47 µM) to inhibit growth in the assay with Neisseria gonorrhoeae [4] (MIC).
`O=[N+]([O-])c1ccc(S(=O)(=O)N2N=Cc3c(F)cccc3B2O)cc1`: the ED50 in the assay with Escherichia coli [1] is roughly 100 mg/kg. Besides, the MIC against Salmonella typhimurium was 50 µg/mL (≈ 143 µM); against Escherichia coli [3] it was greater than 50 µg/mL.
As to `Cc1ccc2c(c1)C=NN(S(=O)(=O)N(C)C)B2O`, the MIC is 6.25 µg/mL (≈ 23.4 µM) in the assay on Proteus mirabilis; 8 µg/mL (≈ 29.9 µM) in the assay with Neisseria gonorrhoeae [2]; greater than 50 µg/mL in the assay with Klebsiella aerogenes; 12.5 µg/mL (≈ 46.8 µM) in the assay with Salmonella typhimurium; greater than 50 µg/mL against Escherichia coli [3]; 6.25 µg/mL (≈ 23.4 µM) in the assay on Klebsiella pneumoniae. Moreover, the MIC with Neisseria gonorrhoeae [4] turned out to be 8 µg/mL (≈ 29.9 µM).
The molecule `CCCS(=O)(=O)N1N=Cc2sc(C)cc2B1O` returned an ED50 in the assay with Escherichia coli [1] of 4.5 mg/kg. The MIC stood at 0.78 µg/mL (≈ 2.87 µM) in the assay with Proteus mirabilis; 1 µg/mL (≈ 3.67 µM) against Neisseria gonorrhoeae [2]; 3.12 µg/mL (≈ 11.5 µM) in the assay with Klebsiella aerogenes; 0.78 µg/mL (≈ 2.87 µM) against Salmonella typhimurium; 1.56 µg/mL (≈ 5.73 µM) against Escherichia coli [3]; 0.39 µg/mL (≈ 1.43 µM) against Klebsiella pneumoniae. The MIC against Neisseria gonorrhoeae [4] was 1 µg/mL (≈ 3.67 µM).
In the assay on Escherichia coli [1], `CC1=NN(S(=O)(=O)c2ccc(C)cc2)B(O)c2ccccc21` came in with an ED50 of roughly 100 mg/kg. For the same molecule, the MIC in the assay on Salmonella typhimurium and with Escherichia coli [3] was greater than 50 µg/mL throughout.
`O=S(=O)(c1ccccc1Cl)N1N=Cc2sc(Br)cc2B1O` registered an ED50 with Escherichia coli [1] of 39 mg/kg. For the same molecule, the MIC stood at 0.78 µg/mL (≈ 1.92 µM) in the assay with Proteus mirabilis; 0.5 µg/mL (≈ 1.23 µM) in the assay on Neisseria gonorrhoeae [2]; 25 µg/mL (≈ 61.7 µM) in the assay on Klebsiella aerogenes; 3.12 µg/mL (≈ 7.69 µM) in the assay with Salmonella typhimurium; 25 µg/mL (≈ 61.7 µM) against Escherichia coli [3]; 1.56 µg/mL (≈ 3.85 µM) against Klebsiella pneumoniae. Moreover, the MIC against Neisseria gonorrhoeae [4] is 1 µg/mL (≈ 2.47 µM).
The molecule `Cc1ccc(S(=O)(=O)N2N=Cc3c(ccn3C)B2O)cc1` had a median effective dose (ED50) in the assay on Escherichia coli [1] greater than 300 mg/kg. The MIC against Salmonella typhimurium and against Escherichia coli [3] was greater than 50 µg/mL each time.
The molecule `O=[N+]([O-])c1ccc(S(=O)(=O)N2N=Cc3cc(Br)ccc3B2O)cc1` returned an ED50 in the assay with Escherichia coli [1] of roughly 25 mg/kg. Besides, the MIC with Proteus mirabilis was 3.12 µg/mL (≈ 7.61 µM); against Neisseria gonorrhoeae [2], 1 µg/mL (≈ 2.44 µM); against Klebsiella aerogenes it was greater than 50 µg/mL; against Salmonella typhimurium it was 3.12 µg/mL (≈ 7.61 µM); in the assay on Escherichia coli [3], 6.25 µg/mL (≈ 15.2 µM); in the assay with Klebsiella pneumoniae, 0.78 µg/mL (≈ 1.9 µM). The molecule further returned an MIC with Neisseria gonorrhoeae [4] of 8 µg/mL (≈ 19.5 µM).
Molecule `Cc1ccc(S(=O)(=O)N2N=Cc3cc(Cl)c(Cl)cc3B2O)cc1` gave an ED50 with Escherichia coli [1] greater than 100 mg/kg. Also, the minimal inhibitory concentration (MIC) against Salmonella typhimurium and with Escherichia coli [3] was greater than 50 µg/mL in each case.
